Test results reported in ChEMBL document CHEMBL1138555, “N-acylated and N,N'-diacylated imidazolidine-2-thione derivatives and N,N'-diacylated tetrahydropyrimidine-2(1H)-thione analogues: synthesis and antiproliferative activity” (Eur J Med Chem, 2009).

Assays:
MT4 = assay: Antiproliferative activity against human MT4 cells assessed as reduction of growth by MTT assay; format: functional, cell-based
How it was run: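 MT-4 lymphoblastoid T cells (ATCC) in RPMI 1640 with 10% FCS, penicillin/streptomycin, checked for mycoplasma. 1 × 10⁴ mock-infected cells per well with serial dilutions from a 100 mM DMSO stock. Incubated 4 days at 37 °C, viable cells counted by MTT. IC50 versus untreated controls by linear regression. Mean of three separate experiments.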

HL-60(TB) = assay: Growth inhibition of human HL-60(TB) cells after 48 hrs by sulforhodamine B assay; format: functional; conditions: HL-60, 48 h
How it was run: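 NCI 60-cell-line screen protocol: cells exposed to compound at five 10-fold dilutions from 10^-4 to 10^-8 M for the last 48 h of a 72 h incubation. Sulforhodamine B protein assay estimated viability/growth. GI50 (50% growth inhibition) derived; where not reached or exceeded, reported as greater or less than the highest or lowest concentration tested.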

K562 = assay: Growth inhibition of human K562 cells after 48 hrs by sulforhodamine B assay; format: functional; conditions: K562, 48 h
How it was run: (§1)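 NCI screen panel. Five 10-fold concentrations from 10^-4 to 10^-8 M. Exposure for the last 48 h of a 72 h incubation. Growth estimated by sulforhodamine B protein assay. GI50 is the concentration giving 50% growth inhibition. Where that level was not reached or was exceeded, the value is given as above or below the highest or lowest concentration tested.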

MOLT-4 = assay: Growth inhibition of human MOLT4 cells after 48 hrs by sulforhodamine B assay; format: functional; conditions: MOLT-4, 48 h; how it was run: as §1
[1] = Growth inhibition of human […] cells after 48 hrs by sulforhodamine B assay; format: functional; how it was run: as §1
SR = assay: Growth inhibition of human SR cells after 48 hrs by sulforhodamine B assay; format: functional
How it was run: (§2)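 NCI in vitro panel screen. Compounds tested at five 10-fold dilutions, 10^-4 to 10^-8 M. Cells in 96-well plates were exposed for the last 48 h of a 72 h incubation. Viability/growth was read by sulforhodamine B protein assay. GI50 is the concentration giving 50% growth inhibition. Values beyond the tested range are reported as greater or less than the maximum or minimum concentration.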

A549 = assay: Growth inhibition of human A549 cells after 48 hrs by sulforhodamine B assay; format: functional; conditions: A549, 48 h; how it was run: as §1
EKVX = assay: Growth inhibition of human EKVX cells after 48 hrs by sulforhodamine B assay; format: functional; how it was run: as §1
HOP-62 = assay: Growth inhibition of human HOP62 cells after 48 hrs by sulforhodamine B assay; format: functional; conditions: HOP-62, 48 h; how it was run: as §1
HOP-92 = assay: Growth inhibition of human HOP92 cells after 48 hrs by sulforhodamine B assay; format: functional; conditions: HOP-92, 48 h; how it was run: as §1
NCI-H322M = assay: Growth inhibition of human NCI-H322M cells after 48 hrs by sulforhodamine B assay; format: functional; how it was run: as §1
NCI-H460 = assay: Growth inhibition of human NCI-H460 cells after 48 hrs by sulforhodamine B assay; format: functional; conditions: NCI-H460, 48 h; how it was run: as §1
COLO 205 = assay: Growth inhibition of human COLO205 cells after 48 hrs by sulforhodamine B assay; format: functional; conditions: COLO 205, 48 h; how it was run: as §1
HCT-116 = assay: Growth inhibition of human HCT116 cells after 48 hrs by sulforhodamine B assay; format: functional; conditions: HCT-116, 48 h; how it was run: as §1
HCT-15 = assay: Growth inhibition of human HCT15 cells after 48 hrs by sulforhodamine B assay; format: functional; conditions: HCT-15, 48 h; how it was run: as §1
HT-29 = assay: Growth inhibition of human HT-29 cells after 48 hrs by sulforhodamine B assay; format: functional; conditions: HT-29, 48 h; how it was run: as §1
KM12 = assay: Growth inhibition of human KM12 cells after 48 hrs by sulforhodamine B assay; format: functional; conditions: KM12, 48 h; how it was run: as §1
SW-620 = assay: Growth inhibition of human SW620 cells after 48 hrs by sulforhodamine B assay; format: functional; conditions: SW-620, 48 h; how it was run: as §2
SF-268 = assay: Growth inhibition of human SF268 cells after 48 hrs by sulforhodamine B assay; format: functional; conditions: SF-268, 48 h; how it was run: as §1
SF-295 = assay: Growth inhibition of human SF295 cells after 48 hrs by sulforhodamine B assay; format: functional; conditions: SF-295, 48 h; how it was run: as §1
SF-539 = assay: Growth inhibition of human SF539 cells after 48 hrs by sulforhodamine B assay; format: functional; conditions: SF-539, 48 h; how it was run: as §1
SNB-19 = assay: Growth inhibition of human SNB19 cells after 48 hrs by sulforhodamine B assay; format: functional; conditions: SNB-19, 48 h; how it was run: as §2
SNB-75 = assay: Growth inhibition of human SNB75 cells after 48 hrs by sulforhodamine B assay; format: functional; conditions: SNB-75, 48 h; how it was run: as §2
U-251 = assay: Growth inhibition of human U251 cells after 48 hrs by sulforhodamine B assay; format: functional; conditions: U-251, 48 h; how it was run: as §2
LOX IMVI = assay: Growth inhibition of human LOXIMVI cells after 48 hrs by sulforhodamine B assay; format: functional; how it was run: as §1
Malme-3M = assay: Growth inhibition of human MALME-3M cells after 48 hrs by sulforhodamine B assay; format: functional; how it was run: as §1
M14 = assay: Growth inhibition of human M14 cells after 48 hrs by sulforhodamine B assay; format: functional; conditions: M14, 48 h; how it was run: as §1
SK-MEL-28 = assay: Growth inhibition of human SK-MEL-28 cells after 48 hrs by sulforhodamine B assay; format: functional; conditions: SK-MEL-28, 48 h; how it was run: as §1
SK-MEL-5 = assay: Growth inhibition of human SK-MEL-5 cells after 48 hrs by sulforhodamine B assay; format: functional; conditions: SK-MEL-5, 48 h; how it was run: as §1
UACC-62 = assay: Growth inhibition of human UACC62 cells after 48 hrs by sulforhodamine B assay; format: functional; conditions: UACC-62, 48 h; how it was run: as §2
IGROV-1 = assay: Growth inhibition of human IGROV1 cells after 48 hrs by sulforhodamine B assay; format: functional; conditions: IGROV-1, 48 h; how it was run: as §1
OVCAR-3 = assay: Growth inhibition of human OVCAR-3 cells after 48 hrs by sulforhodamine B assay; format: functional; conditions: OVCAR-3, 48 h; how it was run: as §1
OVCAR-4 = assay: Growth inhibition of human OVCAR4 cells after 48 hrs by sulforhodamine B assay; format: functional; conditions: OVCAR-4, 48 h; how it was run: as §1
OVCAR-8 = assay: Growth inhibition of human OVCAR8 cells after 48 hrs by sulforhodamine B assay; format: functional; conditions: OVCAR-8, 48 h; how it was run: as §1
SK-OV-3 = assay: Growth inhibition of human SKOV3 cells after 48 hrs by sulforhodamine B assay; format: functional; conditions: SK-OV-3, 48 h; how it was run: as §1
786-0 = assay: Growth inhibition of human 786-0 cells after 48 hrs by sulforhodamine B assay; format: functional; conditions: 786-0, 48 h; how it was run: as §1
ACHN = assay: Growth inhibition of human ACHN cells after 48 hrs by sulforhodamine B assay; format: functional; how it was run: as §1
CAKI-1 = assay: Growth inhibition of human Caki1 cells after 48 hrs by sulforhodamine B assay; format: functional; conditions: CAKI-1, 48 h; how it was run: as §1
SN12C = assay: Growth inhibition of human SN12C cells after 48 hrs by sulforhodamine B assay; format: functional; how it was run: as §2
TK-10 = assay: Growth inhibition of human TK10 cells after 48 hrs by sulforhodamine B assay; format: functional; conditions: TK-10, 48 h; how it was run: as §2
UO-31 = assay: Growth inhibition of human UO31 cells after 48 hrs by sulforhodamine B assay; format: functional; conditions: UO-31, 48 h; how it was run: as §2
PC-3 = assay: Growth inhibition of human PC3 cells after 48 hrs by sulforhodamine B assay; format: functional; conditions: PC-3, 48 h; how it was run: as §1
DU-145 = assay: Growth inhibition of human DU145 cells after 48 hrs by sulforhodamine B assay; format: functional; conditions: DU-145, 48 h; how it was run: as §1
MCF7 = assay: Growth inhibition of human MCF7 cells after 48 hrs by sulforhodamine B assay; format: functional; conditions: MCF7, 48 h; how it was run: as §1
MDA-MB-231 = assay: Growth inhibition of human MDA-MB-231 cells after 48 hrs by sulforhodamine B assay; format: functional; conditions: MDA-MB-231, 48 h; how it was run: as §1
MDA-MB-435 = assay: Growth inhibition of human MDA-MB-435 cells after 48 hrs by sulforhodamine B assay; format: functional; conditions: MDA-MB-435, 48 h; how it was run: as §1
BT-549 = assay: Growth inhibition of human BT549 cells after 48 hrs by sulforhodamine B assay; format: functional; conditions: BT-549, 48 h; how it was run: as §1
T47D = assay: Growth inhibition of human T47D cells after 48 hrs by sulforhodamine B assay; format: functional; how it was run: as §2

`CC(=O)/C(=C/N1CCN(C(=O)c2ccco2)C1=S)C(=O)c1ccccc1` showed an IC50 (MT4) of 5 µM, a GI50 (HL-60(TB)) of 8.2 µM and a GI50 (K562) of 6.7 µM. It also gave a GI50 (MOLT-4) of 15.9 µM, a GI50 [1] of 3.8 µM and a GI50 (SR) of 2.7 µM. It also gave a GI50 (A549) of 10.8 µM, a GI50 (EKVX) of 7.9 µM and a GI50 (HOP-62) of 11.7 µM. It also gave a GI50 (HOP-92) of 11.1 µM, a GI50 (NCI-H322M) of 27.9 µM and a GI50 (NCI-H460) of 7 µM. It also gave a GI50 (COLO 205) of 16.5 µM, a GI50 (HCT-116) of 6.4 µM and a GI50 (HCT-15) of 4.7 µM. For the same molecule, the GI50 (HT-29) was 16.9 µM, the GI50 (KM12) was 8.4 µM and the GI50 (SW-620) was 6.1 µM. The GI50 (SF-268) was 10.7 µM, the GI50 (SF-295) was 19.3 µM and the GI50 (SF-539) was 1.1 µM. It also gave a GI50 (SNB-19) of 16.3 µM, a GI50 (SNB-75) of 10.9 µM and a GI50 (U-251) of 13.4 µM. The GI50 (LOX IMVI) was 8.9 µM, the GI50 (Malme-3M) was 9.3 µM and the GI50 (M14) was 6.3 µM. For the same molecule, the GI50 (SK-MEL-28) was 28 µM, the GI50 (SK-MEL-5) was 8.1 µM and the GI50 (UACC-62) was 7.3 µM. For the same molecule, the GI50 (IGROV-1) was 10.9 µM, the GI50 (OVCAR-3) was 17.2 µM and the GI50 (OVCAR-4) was 20.1 µM. The GI50 (OVCAR-8) was 8.8 µM, the GI50 (SK-OV-3) was 17.5 µM and the GI50 (786-0) was 11.2 µM. The GI50 (ACHN) was 6.9 µM, the GI50 (CAKI-1) was 9.3 µM and the GI50 (SN12C) was 7.7 µM. For the same molecule, the GI50 (TK-10) was 10.6 µM, the GI50 (UO-31) was 8.8 µM and the GI50 (PC-3) was 17.1 µM. It also gave a GI50 (DU-145) of 11 µM, a GI50 (MCF7) of 1.3 µM and a GI50 (MDA-MB-231) of 9.5 µM. For the same molecule, the GI50 (MDA-MB-435) was 10.7 µM, the GI50 (BT-549) was 5.6 µM and the GI50 (T47D) was 4.3 µM.
